Experimental data from ChEMBL document CHEMBL2069249, “Saquayamycins G-K, cytotoxic angucyclines from Streptomyces sp. Including two analogues bearing the aminosugar rednose” (J Nat Prod, 2012).

Assays:
PC-3 = experiment: Growth inhibition of human PC3 cells incubated for 48 hrs by resazurin dye reduction based fluorimetric assay; format: functional; settings: PC-3, 48 h
Procedure, shortened: (§1)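 Cells seeded at 5 × 10^3 per well in full growth medium, adhered overnight, then medium replaced with fresh medium containing serial compound concentrations or DMSO control; 48 h at 37 °C. Resazurin added, 3 h at 37 °C; fluorescence ex 560/em 590 nm, time-zero reading subtracted. GI50 by nonlinear sigmoidal dose-response fit; landomycin A positive control; four replicates.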

NCI-H460 = experiment: Growth inhibition of human NCI-H460 cells incubated for 48 hrs by resazurin dye reduction based fluorimetric assay; format: functional; settings: NCI-H460, 48 h; procedure, shortened: as §1
[1] = molecular target: Nitric oxide synthase, inducible (Homo sapiens, UniProt P35228); experiment: Inhibition of iNOS
Nitric oxide synthase, inducible, sequence (P35228 whole entry): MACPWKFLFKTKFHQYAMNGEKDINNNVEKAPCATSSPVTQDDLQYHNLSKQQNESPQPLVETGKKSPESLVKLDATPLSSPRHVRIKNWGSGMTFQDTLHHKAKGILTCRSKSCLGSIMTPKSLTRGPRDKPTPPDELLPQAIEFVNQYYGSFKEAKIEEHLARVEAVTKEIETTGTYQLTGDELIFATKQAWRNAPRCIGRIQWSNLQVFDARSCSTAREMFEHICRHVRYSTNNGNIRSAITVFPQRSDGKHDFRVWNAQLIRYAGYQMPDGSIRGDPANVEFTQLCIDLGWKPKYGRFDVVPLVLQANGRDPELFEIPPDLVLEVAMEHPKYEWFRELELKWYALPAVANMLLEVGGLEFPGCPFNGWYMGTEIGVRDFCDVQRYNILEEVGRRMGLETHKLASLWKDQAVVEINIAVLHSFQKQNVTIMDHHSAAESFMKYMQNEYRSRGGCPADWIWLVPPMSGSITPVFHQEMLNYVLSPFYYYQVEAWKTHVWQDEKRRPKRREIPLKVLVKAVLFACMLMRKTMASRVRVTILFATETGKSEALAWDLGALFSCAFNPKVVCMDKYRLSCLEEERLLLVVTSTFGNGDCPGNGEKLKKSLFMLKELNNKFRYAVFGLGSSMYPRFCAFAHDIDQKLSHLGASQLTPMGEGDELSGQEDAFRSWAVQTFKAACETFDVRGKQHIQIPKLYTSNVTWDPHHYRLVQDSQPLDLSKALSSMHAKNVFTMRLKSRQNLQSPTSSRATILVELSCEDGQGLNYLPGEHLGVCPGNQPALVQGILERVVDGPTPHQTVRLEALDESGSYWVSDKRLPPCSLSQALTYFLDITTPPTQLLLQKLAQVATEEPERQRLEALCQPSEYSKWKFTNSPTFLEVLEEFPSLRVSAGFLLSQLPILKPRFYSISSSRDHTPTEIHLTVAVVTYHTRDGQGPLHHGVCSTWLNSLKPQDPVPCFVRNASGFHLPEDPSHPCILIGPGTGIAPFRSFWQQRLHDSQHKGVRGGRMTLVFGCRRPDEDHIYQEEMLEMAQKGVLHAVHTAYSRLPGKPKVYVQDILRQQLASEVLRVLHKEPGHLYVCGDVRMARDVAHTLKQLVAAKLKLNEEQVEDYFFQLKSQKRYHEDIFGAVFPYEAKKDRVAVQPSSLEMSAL

[2] = Inhibition of bovine brain FPTase; parameters: species or system Bos taurus

| GI50 (PC-3) | GI50 (NCI-H460) | IC50 [1] | IC50 [2] | SMILES |
| --- | --- | --- | --- | --- |
| 74.5 nM | 3.93 µM |  |  | C[C@@H]1O[C@@H](O[C@H]2CC[C@H](O[C@@]3(C)CC(=O)[C@]4(O)C5=C(C=C[C@]4(O)C3)C(=O)c3c(ccc([C@H]4C[C@H]6O[C@H]7CC(=O)[C@H](C)O[C@H]7O[C@@H]6[C@@H](C)O4)c3O)C5=O)O[C@H]2C)C=CC1=O [SAQUAYAMYCIN B] |
|  |  |  | 1800 nM | C[C@@H]1O[C@@H](O[C@H]2[C@H](O)C[C@H](c3ccc4c(c3O)C(=O)C3=C(C4=O)[C@@]4(O)C(=O)C[C@](C)(O[C@H]5CC[C@H](O[C@H]6CCC(=O)[C@H](C)O6)[C@H](C)O5)C[C@@]4(O)C=C3)O[C@@H]2C)C=CC1=O [SAQUAYAMYCINS E] |
|  |  |  | 2000 nM | C[C@@H]1O[C@@H](O[C@H]2CC[C@H](O[C@@]3(C)CC(=O)[C@]4(O)C5=C(C=C[C@]4(O)C3)C(=O)c3c(ccc([C@H]4C[C@@H](O)[C@H](O[C@H]6CCC(=O)[C@H](C)O6)[C@@H](C)O4)c3O)C5=O)O[C@H]2C)C=CC1=O [SAQUAYAMYCINS F] |
| 790 nM | 3.3 µM |  |  | C[C@@H]1O[C@@H](O[C@H]2CC[C@H](O[C@@]3(C)CC(=O)[C@]4(O)C5=C(C=C[C@]4(O)C3)C(=O)c3c(ccc([C@H]4C[C@H]6O[C@H]7CC(=O)[C@H](C)O[C@H]7O[C@@H]6[C@@H](C)O4)c3O)C5=O)O[C@H]2C)C(N)=CC1=O [SAQUAYAMYCIN H] |
| 179 nM | 5.69 µM |  |  | C[C@@H]1O[C@H]2O[C@@H]3[C@@H](C)O[C@@H](c4ccc5c(c4O)C(=O)C4=C(C5=O)[C@@]5(O)C(=O)C[C@](C)(O[C@H]6CC[C@H](O[C@H]7CC[C@H](O)[C@H](C)O7)[C@H](C)O6)C[C@@]5(O)C=C4)C[C@H]3O[C@H]2CC1=O [SAQUAYAMYCIN J] |

Continued, compound first:

| SMILES | GI50 (PC-3) | GI50 (NCI-H460) | IC50 [1] | IC50 [2] |
| --- | --- | --- | --- | --- |
| C[C@@H]1O[C@@H](O[C@H]2CC[C@H](O[C@@]3(C)CC(=O)[C@]4(O)C5=C(C=C[C@]4(O)C3)C(=O)c3c(ccc([C@H]4C[C@@H](O)[C@H](O)[C@@H](C)O4)c3O)C5=O)O[C@H]2C)C=CC1=O (relative stereo) [SAQUAYAMYCIN G] | 554 nM | 6.72 µM |  |  |
| C[C@@H]1O[C@@H](O[C@H]2[C@H](O)C[C@H](c3ccc4c(c3O)C(=O)C3=C(C4=O)[C@@]4(O)C(=O)C[C@](C)(O[C@H]5CC[C@H](O[C@H]6C=CC(=O)[C@H](C)O6)[C@H](C)O5)C[C@@]4(O)C=C3)O[C@@H]2C)C=CC1=O [SAQUAYAMYCINS A] | 106 nM | 6.2 µM |  |  |
| C[C@@H]1O[C@@H](O[C@H]2[C@H](O)C[C@H](c3ccc4c(c3O)C(=O)C3=C(C4=O)[C@@]4(O)C(=O)C[C@](C)(O)C[C@@]4(O)C=C3)O[C@@H]2C)C=CC1=O [SAQUAYAMYCINS A1] |  |  | 101 µM |  |
| Cc1cc(O)c2c(c1)C[C@@H](O)C1=C2C(=O)c2c(O)ccc(O[C@H]3C[C@@H](O)[C@H](O[C@H]4C[C@@H](O[C@H]5CC[C@H](O[C@H]6C[C@@H](O)[C@H](O[C@H]7C[C@@H](O[C@H]8CC[C@H](O)[C@H](C)O8)[C@H](O)[C@@H](C)O7)[C@@H](C)O6)[C@H](C)O5)[C@H](O)[C@@H](C)O4)[C@@H](C)O3)c2C1=O [LANDOMYCIN A] | 550 nM | 4.11 µM |  |  |
| C[C@@H]1O[C@H]2O[C@@H]3[C@@H](C)O[C@@H](c4ccc5c(c4O)C(=O)C4=C(C5=O)[C@@]5(O)C(=O)C[C@](C)(O)C[C@@]5(O)C=C4)C[C@H]3O[C@H]2CC1=O [SAQUAYAMYCIN B1] | 1760 nM | 13.2 µM |  |  |
| C[C@@H]1O[C@@H](O[C@H]2CC[C@H](O[C@@]3(C)CC(=O)[C@]4(O)C5=C(C=C[C@]4(O)C3)C(=O)c3c(ccc([C@H]4C[C@@H](O)[C@H](O[C@@H]6O[C@@H](C)C(=O)C=C6N)[C@@H](C)O4)c3O)C5=O)O[C@H]2C)C=CC1=O (relative stereo) [SAQUAYAMYCIN I] | 915 nM | 7.94 µM |  |  |
| C[C@@H]1O[C@@H](O[C@H]2CC[C@H](O[C@@]3(C)CC(=O)[C@]4(O)C5=C(C=C[C@]4(O)C3)C(=O)c3c(ccc([C@H]4C[C@@H](O)[C@H](O[C@H]6CC[C@H](O)[C@H](C)O6)[C@@H](C)O4)c3O)C5=O)O[C@H]2C)C=CC1=O [SAQUAYAMYCIN K] | 148 nM | 7.28 µM |  |  |
| C[C@@H]1O[C@@H](O[C@H]2CC[C@H](O[C@H]3[C@H](O)C[C@H](c4ccc5c(c4O)C(=O)C4=C(C5=O)[C@@]5(O)C(=O)C[C@](C)(O)C[C@@]5(O)C=C4)O[C@@H]3C)O[C@H]2C)C=CC1=O |  |  | 43.5 µM |  |
